Experimental data from different studies.
Compare with care: the assays were run in different laboratories.
Target: 5-hydroxytryptamine receptor 1A (HTR1A, Homo sapiens, UniProt P08908)
Sequence (P08908 1-422, as in one of the studies): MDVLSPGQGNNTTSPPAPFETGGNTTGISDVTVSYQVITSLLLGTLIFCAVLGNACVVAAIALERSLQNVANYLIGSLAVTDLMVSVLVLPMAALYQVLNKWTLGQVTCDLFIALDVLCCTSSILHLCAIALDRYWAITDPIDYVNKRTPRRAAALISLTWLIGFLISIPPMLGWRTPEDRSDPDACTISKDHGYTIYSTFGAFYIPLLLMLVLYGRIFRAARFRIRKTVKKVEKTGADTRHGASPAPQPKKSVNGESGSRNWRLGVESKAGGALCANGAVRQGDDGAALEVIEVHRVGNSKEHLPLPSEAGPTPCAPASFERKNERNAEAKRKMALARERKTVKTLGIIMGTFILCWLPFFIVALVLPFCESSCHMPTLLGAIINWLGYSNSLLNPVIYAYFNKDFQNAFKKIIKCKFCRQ

SMILES | effect on | mode | method | concentration | endpoint | value
COc1cc(NC(C)=O)c(Cl)cc1C(=O)Nc1nccs1 | ligand displacement | – | radioligand | 10 µM | inhibition | 23.8%
COc1ccc(-n2nc(OCCCN3CCCCC3)ccc2=O)cc1 | ligand displacement | – | – | 1 µM | inhibition | 18.5%
CCN(CC)c1ccc(C2Nc3ccc(C(=O)c4ccccc4)cc3NC3=C2C(=O)CC(C)(C)C3)cc1 (stereo not shown) | ligand displacement | – | radioligand | 10 µM | inhibition | 22%
CN1CCN(CCCOc2ccc(=O)n(-c3ccc(Cl)c(Cl)c3)n2)CC1 | ligand displacement | – | – | 1 µM | inhibition | 20.6%
c1ccc(N2CCN(Cc3nc4ccccc4[nH]3)CC2)nc1 | ligand displacement | – | radioligand | 10 µM | inhibition | 37.9%
CCCNc1nc2ccccc2n1Cc1ccc(Cl)cc1 | ligand displacement | – | – | 10 µM | inhibition | 0.33%
O=C(CCCN1CCCN(c2ccc(Cl)cc2)CC1)c1ccc(F)cc1 | cAMP | agonist | luciferase | – | Emax | 4.4%
CN([C@@H]1CCc2c(CC(=O)O)c3ccccc3n2C1)S(=O)(=O)c1ccc(F)cc1 | ligand displacement | – | radioligand | 10 µM | inhibition | 15.5%
COc1cc2c3c(c1OC)-c1cc4c(cc1CC3N(C)CC2c1ccccc1)OCO4 (stereo not shown) | ligand displacement | – | radioligand | 10 µM | inhibition | < 50%
N#Cc1cc(Cn2c(N3CCCC3)nc3ccccc32)ccc1F | ligand displacement | – | – | 10 µM | inhibition | -8.04%
CCCCCCOc1c(OC)cc2c3c1-c1cc4c(cc1CC3N(C)CC2c1ccccc1)OCO4 (stereo not shown) | ligand displacement | – | radioligand | 10 µM | inhibition | -13.5%
O=C1N=C(N2CCCCN2)S/C1=C\c1ccc(F)cc1O | ligand displacement | – | radioligand | 10 µM | inhibition | 20%
CCN(Cc1ccccc1C(F)(F)F)C(=O)C1CCN(S(=O)(=O)c2ccc3[nH]ncc3c2)CC1 | ligand displacement | – | radioligand | 10 µM | inhibition | 0%
CC1=C(C#N)C(c2ccc3c(c2)c(NC(=O)c2ccccc2C)nn3C)C(C#N)=C(C)N1 | ligand displacement | – | radioligand | 10 µM | inhibition | 8.55%
Oc1cccc(Nc2nc(-c3ccc(F)cc3F)cs2)c1 | ligand displacement | – | radioligand | 10 µM | inhibition | 31.5%
O=C(Nc1ccc(S(=O)(=O)N2CCC(Cl)CC2)cc1)c1ccc([N+](=O)[O-])o1 | ligand displacement | – | radioligand | 10 µM | inhibition | 4%
